The values that follow come from ChEMBL document CHEMBL1133638, “Synthesis and biological activity of a novel 11a-homo (cyclohexyl) prostaglandin” (J Med Chem, 2000).

Assay [1] in a line: Evaluated for its concentration at which 50% of maximal stimulation of phosphoinositide turnover was observed. The class given is functional, Mus musculus. Summed up: (§1)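 Swiss 3T3 mouse fibroblasts with FP receptors, confluent, labelled 24-30 h at 37 °C with 1.0-1.5 μCi [3H]-myo-inositol in DMEM. Rinsed into DMEM/F-12 with 10 mM LiCl, then agonist or solvent for 60 min at 37 °C, triplicate. Stopped with ice-cold 0.1 M formic acid. Total [3H]IPs isolated on anion-exchange resin and counted.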

The species named for assay [2] is Mus musculus. The assay can be described thus: Evaluated for percent maximum response relative to cloprostenol (n=2). The class given is functional. Summed up: as §1
Assay [3] is filed under the species Mus musculus. The assay can be described thus: Evaluated for percent maximum response relative to cloprostenol (n = 105). The class given is functional. In outline:
as §1

The species named for assay [4] is Mus musculus. Kind of assay: Evaluated for percent maximum response relative to cloprostenol (n=11). The class given is functional. Summed up: as §1

For `O=C(O)CCC/C=C\C[C@@H]1[C@@H](/C=C/[C@@H](O)COc2cccc(Cl)c2)[C@H](O)CC[C@@H]1O`, a half-maximal effect in assay [1] (EC50) was put at 319 nM. In addition, the Max response in assay [2] amounted to 72%.
On to `O=C(O)CCC/C=C\C[C@@H]1[C@@H](/C=C/[C@H](O)COc2cccc(Cl)c2)[C@H](O)CC[C@@H]1O`, for which the EC50 (usually the concentration at which the effect is half-maximal) in assay [1] was 2750 nM. In assay [2], the Max response is 50%.
For the molecule `O=C(O)CCC/C=C\CC1C(O)CC(O)C1/C=C/C(O)COc1cccc(Cl)c1` (stereo not drawn) [CLOPROSTENOL], the Max response in assay [3] amounted to 100%. Besides, in assay [1], it took 1 nM to reach a half-maximal effect (EC50).
Turning to `CCCCC[C@H](O)/C=C/[C@@H]1[C@@H](C/C=C\CCCC(=O)O)[C@@H](O)C[C@H]1O` [DINOPROST], the Max response in assay [4] was 91%. The molecule further gave an EC50 in assay [1] of 23 nM.
